The values below come from ChEMBL document CHEMBL1137607, “De novo discovery of serotonin N-acetyltransferase inhibitors” (J Med Chem, 2007).

pIC50: −log10 of the molar value. Activity calls are given as the source filed them. The rule behind the calls is not given here.

The target of data set [1] is Serotonin N-acetyltransferase (Ovis aries) (UniProt Q29495). The following applies: at 100 µM.
The target is the same in data set [2]. As to conditions: at 100 µM. This is another data set of the same source.
Data set [3] shares this target. As to conditions: at 100 µM. This is another data set of the same source.
Data set [4] has the same target. As to conditions: at 100 µM. The source holds these as a separate data set.
For data set [5], the target named is T1, Serotonin N-acetyltransferase (Ovis aries, UniProt Q29495). Description: Inhibition of ovine AANAT by spectrophotometric assay.
T1 sequence (Q29495 whole entry): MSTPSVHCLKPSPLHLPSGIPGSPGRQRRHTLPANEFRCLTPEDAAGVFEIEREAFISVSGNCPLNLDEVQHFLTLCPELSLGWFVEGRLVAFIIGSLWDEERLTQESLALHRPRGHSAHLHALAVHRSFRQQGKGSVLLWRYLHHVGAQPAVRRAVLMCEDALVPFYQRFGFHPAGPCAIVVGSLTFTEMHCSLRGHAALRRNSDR
A short description of data set [6]: Inhibition of melatonin biosynthesis in rat pinealocytes. The data set is classed as functional, cell-based.
Data set [7] has as its target T1, Serotonin N-acetyltransferase. Description: Inhibition of ovine AANAT by TLC-based radioactive assay.
Data set [8] can be described thus: Toxicity in rat pinealocytes. The following applies: in vitro. The data set is classed as cell-based.
Data set [9] has as its target Histone acetyltransferase KAT2B (Homo sapiens) (UniProt Q92831). Description: Inhibition of PCAF HAT at 50 uM. An outline of the steps: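 Radioactive HAT assay on purified PCAF HAT catalytic domain (10 nM), with histone H3 residues 1-20 (10 μM) as substrate, in 50 mM Tris-HCl pH 8.0, 1 mM DTT, 0.1 mM EDTA, 50 μg/mL BSA, 3.3% DMSO, 30 °C. Inhibitor tested at 0-50 μM. Started with 20 μM [14C]-AcCoA and quenched after 5 min. Gel separation, phosphorimaging against [14C]-BSA standard, no-enzyme background subtracted, duplicates.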

Data set [10] concerns the target Serotonin N-acetyltransferase (Ovis aries) (UniProt Q29495). Description: Inhibition of ovine AANAT at 25 uM by radioactive assay.
For data set [11] the target is unchanged. The data set is described as follows: Inhibition of ovine AANAT at 25 uM by spectrophotometric assay.
The target is the same in data set [12]. The data set is described as follows: Inhibition of ovine AANAT in presence of Triton X-100 at 25 uM by spectrophotometric assay.
Data set [13] has the same target. Description: Inhibition of ovine AANAT at 25 uM by alpha-KD-coupled spectrophotometric assay.

Sequence of Serotonin N-acetyltransferase (Ovis aries) (Q29495 whole entry): as above
Sequence of Histone acetyltransferase KAT2B (Homo sapiens) (Q92831 whole entry, looked up, the tested form may be a part): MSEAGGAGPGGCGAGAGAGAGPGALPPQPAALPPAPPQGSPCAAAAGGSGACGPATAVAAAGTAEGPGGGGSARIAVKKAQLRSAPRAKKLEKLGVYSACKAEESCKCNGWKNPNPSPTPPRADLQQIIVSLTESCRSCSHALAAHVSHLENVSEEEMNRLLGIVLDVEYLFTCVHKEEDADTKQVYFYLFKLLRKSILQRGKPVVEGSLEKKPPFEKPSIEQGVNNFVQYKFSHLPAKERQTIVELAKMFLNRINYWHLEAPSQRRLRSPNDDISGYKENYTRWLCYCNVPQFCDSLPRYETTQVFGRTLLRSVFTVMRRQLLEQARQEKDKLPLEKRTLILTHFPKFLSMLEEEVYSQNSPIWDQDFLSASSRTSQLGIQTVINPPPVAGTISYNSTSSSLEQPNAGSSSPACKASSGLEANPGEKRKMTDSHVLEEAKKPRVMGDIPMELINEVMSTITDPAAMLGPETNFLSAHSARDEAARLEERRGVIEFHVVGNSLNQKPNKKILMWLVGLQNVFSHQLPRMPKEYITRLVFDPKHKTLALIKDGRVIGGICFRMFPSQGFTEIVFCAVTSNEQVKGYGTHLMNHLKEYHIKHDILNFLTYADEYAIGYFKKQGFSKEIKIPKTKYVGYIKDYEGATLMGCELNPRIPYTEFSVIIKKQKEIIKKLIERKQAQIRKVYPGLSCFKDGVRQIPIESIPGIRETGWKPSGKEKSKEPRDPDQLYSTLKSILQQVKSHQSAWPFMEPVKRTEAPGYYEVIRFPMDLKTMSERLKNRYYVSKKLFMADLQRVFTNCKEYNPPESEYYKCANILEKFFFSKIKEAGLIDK

`COc1ccc(/C=N/c2ccc(CC(=O)O)cc2)cc1`: the inhibition in data set [1] was determined as 64%; in [2], 30%; in data set [3] it was 41%; in data set [4], 13%.
Take `COc1ccc(/N=N/c2ccc(S(=O)(=O)O)cc2)cc1`: the inhibition came out at 28% in [1], 60% in data set [2] and 65% in [3].
On to `Cc1ccc(CN2C(=O)C(C3SC(=S)N(CCS(=O)(=O)O)C3=O)c3ccccc32)cc1` (stereo not given), for which the inhibition in data set [1] came to 54%; in data set [2] it was 98%; in [3] it was 84%; in data set [4], 99%. In data set [5], this compound gave a negative logarithm of the IC50 (pIC50) of 4.60.
On to `COC(=O)Nc1ccc(S(=O)(=O)Nc2cc(OC)nc(OC)n2)cc1`, for which the inhibition in data set [2] was 24%; in [3], 42%.
On to `O=C(O)CCCCCN1C(=O)C(C2C(=O)N(Cc3ccc(F)cc3)c3ccccc32)SC1=S` (stereo not given), for which the inhibition in [1] turned out to be 66%; in data set [2] it was 74%; in data set [3], 81%; in data set [4], 98%. The pIC50 in [6] is 4.00; in data set [7], 4.95; in data set [5], 4.34. The Activity entry in [8] was “Non-toxic”. In data set [9], the result was inactive.
Consider `COc1ccc(NC(=O)CN2C(=O)/C(=C3\SCN(CCS(=O)(=O)O)C3=O)c3ccccc32)cc1`, for which the inhibition in data set [10] amounted to 0%; in data set [11], 52%; in data set [12], 41%; in [13], 56%.
For the compound `CC(C)Oc1ccc(C(=O)CC(=O)Nc2ccc(S(=O)(=O)F)cc2)cc1`, the inhibition in data set [11] amounted to 43%; in data set [12], 59%; in data set [13], 0%.
Turning to `O=C(CN1C(=O)C(C2SC(=S)N(CCS(=O)(=O)O)C2=O)c2ccccc21)Nc1ccccc1` (stereo not given), the inhibition in data set [1] amounted to 70%; in data set [2] it was 80%; in data set [3] it was 99%; in data set [4], 99%. In data set [5], this compound gave a pIC50 of 4.80.
`CCOc1ccc(C(=O)CC(=O)Nc2ccc(S(=O)(=O)F)cc2)cc1OC`: the inhibition came to 79% in [1], 100% in data set [2], 98% in [3] and 31% in [4].
The compound `O=C(O)COc1ccc(/C=N/NC(=O)c2ccc(OCc3ccccc3)cc2)cc1` gave an inhibition in data set [4] of 74%. Besides, the pIC50 in [5] is 3.40.
Consider `O=C(O)CCCCCN1C(=O)/C(=C2/C(=O)N(CC(=O)O)c3ccc(Br)cc32)SC1=S`, for which the figures for the inhibition in data set [11], in data set [12] and in data set [13] were 43%, 55% and 11%, respectively.
Consider `O=C(O)CCCN1C(=O)/C(=C2/C(=O)Nc3ccc(Br)cc32)SC1=S`, for which the inhibition is 52% in data set [11], 41% in data set [12] and 21% in data set [13].
For `O=C1CC(CC(=O)N/N=C/c2c(O)ccc3ccccc23)=NN1`, the inhibition in data set [2] worked out at 23%; in [3], 50%.
The matching figures for `O=C(COc1ccc([N+](=O)[O-])cc1)N/N=C/c1ccccc1COc1ccccc1`: 11% and 40%.
Consider `O=C(O)CCCCCN1C(=O)C(C2C(=O)Nc3ccccc32)SC1=S` (stereo not given), for which the inhibition in data set [1] was 78%; in data set [2], 83%; in data set [3], 100%; in data set [4], 94%. Besides, the pIC50 in data set [5] is 4.28.
Consider `CCc1ccc(/C=N/c2c(C)n(C)n(-c3ccccc3)c2=O)cc1`, for which the inhibition in [10] was 0%; in data set [11], 70%; in data set [12] it was 61%; in data set [13], 47%.

By inhibition is commonly meant the percentage by which the read-out fell short of the control. One may read the pIC50 as the IC50 on a negative log10 scale, so that one unit is a factor of ten.
